Compounds with a hit are over-represented: about 2.4% of the library has one in this group of screens.
PAD4 inh: inhibitors of human PAD4. Q9UM07. recombinant PAD4, RCA probe fluorescence polarization. inhibition, % at 6.36 µM. 0.41% of 330,000 active. AID 485272;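 active = percent inhibition above a cutoff equal to the mean of all tested compounds plus 3 SD, cut at about 15% in these data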
Target sequence (Q9UM07 whole entry, looked up): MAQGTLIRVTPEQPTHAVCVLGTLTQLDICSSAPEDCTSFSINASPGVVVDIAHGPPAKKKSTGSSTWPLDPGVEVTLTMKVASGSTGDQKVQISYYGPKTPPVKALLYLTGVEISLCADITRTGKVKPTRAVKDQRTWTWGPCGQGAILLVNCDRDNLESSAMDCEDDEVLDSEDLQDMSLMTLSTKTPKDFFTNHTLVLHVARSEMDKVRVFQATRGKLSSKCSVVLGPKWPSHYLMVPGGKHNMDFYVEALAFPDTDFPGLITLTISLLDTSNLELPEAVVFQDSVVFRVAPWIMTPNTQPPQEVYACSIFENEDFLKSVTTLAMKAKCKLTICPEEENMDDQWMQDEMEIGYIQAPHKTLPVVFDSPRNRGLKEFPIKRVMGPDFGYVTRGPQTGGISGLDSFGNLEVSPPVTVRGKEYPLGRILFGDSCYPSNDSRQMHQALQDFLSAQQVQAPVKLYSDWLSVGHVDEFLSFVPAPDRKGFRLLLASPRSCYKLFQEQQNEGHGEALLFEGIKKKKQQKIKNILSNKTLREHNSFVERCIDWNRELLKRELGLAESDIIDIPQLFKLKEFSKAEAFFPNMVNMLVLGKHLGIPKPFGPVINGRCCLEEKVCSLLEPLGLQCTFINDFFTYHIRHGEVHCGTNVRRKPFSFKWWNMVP
SIAE primary: blocks human sialic acid acetylesterase | SIAE FP-Rh probe binding, fluorescence polarization | inhibition, % at 9.66 µM | 0.69% of 370,000 active;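 active = inhibition above a cutoff: mean of compounds within the control limits plus 3 SD of those, cut at about 17% in these data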
TCR CD3 inh: human TCR-CD3 binding inhibition; TAMRA-labeled TCR probe fluorescence, biochemical; inhibition, % at 9.4 µM; 0.37% of 360,000 active; in the data active = inhibition above about 19%;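 note: recombinant mutant TCR 2C K166C tagged with TAMRA read by polarization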
Apaf1 inhib: inhibitors of human Apaf-1 apoptosome; reconstituted apoptosome caspase-3 activity, DEVD-Rh110 fluorescence; inhibition, % at 20 µM; 0.71% of 330,000 active; AID 489030; active = inhibition of at least 40% at 20 µM
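System – cell-free apoptosome with Apaf-1, procaspase-3 and caspase-9 · Buffer or medium – pH 7.5 Hepes buffer with CHAPS, BSA, DTT · Also added – cytochrome c with DEVD-Rh110 · Times – 30 min compound preincubation, 50 min activation, room temperature · Technique – Rh110 fluorescence intensity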
TDP2 absorb: TDP2 (human) inhibition, absorbance primary screen; O95551; recombinant TDP2, T5PNP hydrolysis, p-nitrophenol absorbance 415 nm; inhibition, % at 12.8 µM; 0.34% of 370,000 active; AID 720702;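 active = inhibition above the mean of all tested compounds plus 3 SD, set per campaign, cut at about 25% in these data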
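System – recombinant human TDP2 · Amount – 120 nM TDP2 per well · Buffer or medium – Mg2+-containing Tris-HCl buffer, pH 7.5 · Reagent – T5PNP substrate, 5 mM · Dosing – 12.8 µM single point, 1% DMSO · Incubation – 2 h at 37 °C · Measured by – epi absorbance · Read-out basis – percent inhibition · Benchmarks – high control without enzyme, low control DMSO plus TDP2 · Repeats – singlicate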
GSTO1 counter: blocks human GSTO1 in RBBP9 counter-screen | 1.1% of 300,000 active | recombinant GSTO1, activity-based probe fluorescence polarization | inhibition, % at 5.96 µM;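 active = inhibition above the campaign mean inhibition plus 3 SD, cut at about 35% in these data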
GSTO1 inh conf: GSTO1 (human) inhibition, confirmation. shares compounds with GSTO1 counter. recombinant GSTO1, probe fluorescence polarization. inhibition, % at 5.96 µM. 54% of 2,400 active. AID 2176;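 active = inhibition above the primary screen's cutoff, its mean inhibition plus 3 SD, cut at about 35% in these data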;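 note: loss of polarization as inhibitors block binding of rhodamine sulfonate ester activity probe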
GSTO1 ABPP inh: inhibitors of recombinant human GSTO1; shares compounds with GSTO1 counter; gel ABPP SE-Rh probe fluorescence; inhibition, % at 1 µM; 30% of 130 active; AID 463110;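 active = inhibition of the enzyme GSTO1 above about 75%, limit read from the data; inactive = inhibition below that limit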
PAD4 confirm: PAD4 (human) inhibition, confirmed; AID 488796; inhibition, % at 6.36 µM; 28% of 1,200 active; shares compounds with PAD4 inh; recombinant PAD4, RCA probe fluorescence polarization;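 active = mean inhibition across replicates above the hit cutoff set by the earlier primary screen, cut at about 15% in these data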;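 note: inhibitors block active-site labeling by the probe so polarization falls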
Apaf-1 inh conf2: confirmation of Apaf-1 inhibitors. shares compounds with Apaf1 inhib. reconstituted apoptosome, caspase-3 DEVD-Rh110 fluorescence. inhibition, % at 20 µM. 25% of 1,800 active;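 active = mean inhibition of at least 40% at 20 µM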
Rh110 interf inh: Rh110 signal interference in Apaf-1 inhibitor counter-screen | 1,800 tested, under 10 active | activation (fluorescence interference), % at 20 µM | shares compounds with Apaf1 inhib | Rh110 fluorescence interference, quenched caspase reaction;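 active = signal rise of 40% or more at 20 µM, treated as a fluorescence artifact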
Each line names hits and unclear results; the compound was inactive in the other large screens (follow-up assays come after a bar, where shown).

COCC(C)OC(=O)c1c(N)n(Cc2ccco2)c2nc3ccccc3nc12 (stereo unspecified)	Apaf1 inhib 61, GSTO1 counter 59 | GSTO1 inh conf inactive
O=C1C2CCN(CC2)C1Cc1ccc(OCc2ccccc2)cc1 (stereo unspecified)	none
CCCCn1c(N)c(C(=O)OCC2CCCO2)c2nc3ccccc3nc21 (stereo unspecified)	PAD4 inh 69, GSTO1 counter 81 (no result: SIAE primary, TCR CD3 inh, TDP2 absorb) | GSTO1 inh conf inactive | PAD4 confirm inactive
CCN(CC)c1ccc(N=Cc2c(O)n(Cc3ccccc3)c(=O)[nH]c2=O)cc1	none
Cc1cccc(OCC(=O)N2CCN(Cc3ccc([N+](=O)[O-])cc3)CC2)c1	none
CC(=NCC1CCCO1)c1c(O)n(-c2ccc(C)cc2)c(=O)[nH]c1=O (stereo unspecified)	none
Cc1ccc(CNC2=NCCS2)cc1	none
Nc1c(C(=O)OC2CCCCC2)c2nc3ccccc3nc2n1CC1CCCO1 (stereo unspecified)	GSTO1 counter 42 | GSTO1 inh conf inactive
Cc1cc(NC(=O)CCl)on1	GSTO1 counter 73 | GSTO1 inh conf 99
Cc1nc(Cl)sc1C(=O)Nc1ccc2ccccc2c1	GSTO1 counter 55 | GSTO1 inh conf 54
O=C(C(=O)N1CCOCC1)c1cn(Cc2ccccc2Cl)c2ccccc12	none
Cc1c(N=Nc2c(O)[nH]c(=S)[nH]c2=O)c(=O)n(-c2ccccc2)n1C	GSTO1 counter 57 | GSTO1 inh conf inactive
CCCOC(=O)c1c(N)n(Cc2cccs2)c2nc3ccccc3nc12	GSTO1 counter 42 | GSTO1 inh conf inactive
CN1CCN2c3ccccc3CC3(C(=O)N(C)C(=O)N(C)C3=O)C2C1 (stereo unspecified)	none
COP(=O)(OC)C(NC(=O)/C=C/c1ccccc1)C(Cl)(Cl)Cl (stereo unspecified)	GSTO1 counter 39 | GSTO1 inh conf 69
CN1C[C@H](CO)C=C2c3cccc4[nH]cc(c34)C[C@H]21	none
COc1cc(OC)c([C@H]2C=C(C)[C@H]3C[C@@H]2C3(C)C)c(OC)c1	none
O=c1[nH]c(=S)[nH]c(O)c1/C=C1/C=c2ccccc2=N1	none (no result: Apaf1 inhib)
Cc1cc(C(=O)Nc2ccccc2)nn1C(C)(C)C	none
Cc1cc(=O)[nH]c(CCl)n1	GSTO1 counter 67 | GSTO1 inh conf 90 | GSTO1 ABPP inh inactive
O=C(O)c1cccc2c1NC(C(=O)O)C1CC(Sc3ccccc3[N+](=O)[O-])C(Cl)C21 (stereo unspecified)	SIAE primary 61, TCR CD3 inh 37, GSTO1 counter 39 (no result: Apaf1 inhib) | GSTO1 inh conf inactive
Cn1ccc(NC(=O)CCl)n1	GSTO1 counter 62 | GSTO1 inh conf 85
CCOC(=O)/C(=N\Nc1ccccc1)N1CC1	none
CCN(CC)c1ccc(N=Cc2c(O)n(-c3ccccc3)c(=O)[nH]c2=O)cc1	PAD4 inh 18, GSTO1 counter 42 | GSTO1 inh conf inactive | PAD4 confirm inactive
O=C1NC(=O)N(Cc2ccco2)C(=O)/C1=C/c1ccc(-c2cccc([N+](=O)[O-])c2)o1	GSTO1 counter 40 (no result: SIAE primary, TCR CD3 inh, TDP2 absorb) | GSTO1 inh conf inactive
CC(=O)OC(C)(C)/C=C/C(=O)C(C)(O)C1C(O)CC2(C)C3CC=C4C(CC(O)C(=O)C4(C)C)C3(C)C(=O)CC12C (stereo unspecified)	none (no result: PAD4 inh, Apaf1 inhib, GSTO1 counter)
Cc1ccc(S(=O)(=O)N2CN3CCN(C3)C2)cc1	none
CC(C)[C@H]1C(=O)N2CCC[C@H]2[C@]2(O)O[C@](NC(=O)[C@@H]3C=C4c5cccc6[nH]cc(c56)C[C@H]4N(C)C3)(C(C)C)C(=O)N12	PAD4 inh 29, Apaf1 inhib 95, GSTO1 counter 59 (no result: SIAE primary, TCR CD3 inh, TDP2 absorb) | GSTO1 inh conf inactive | PAD4 confirm inactive
Cc1cc(NC(=O)CCl)nn1C	GSTO1 counter 85 | GSTO1 inh conf 86
CCOC(=O)C(NC(=O)CCl)(Nc1ccc(C(O)(C(=O)OCC)C(F)(F)F)cc1)C(F)(F)F (stereo unspecified)	GSTO1 counter 53 | GSTO1 inh conf 74
Nc1c(C(=O)NCc2ccco2)c2nc3ccccc3nc2n1Cc1ccccc1	none
C[C@](N)(CCP(=O)(O)O)C(=O)O	none
O=C(CCl)Nc1nccs1	GSTO1 counter 92 | GSTO1 inh conf 99
CC(C)CCOC(=O)c1c(N)n(CC2CCCO2)c2nc3ccccc3nc12 (stereo unspecified)	GSTO1 counter 53 | GSTO1 inh conf inactive
Cc1ccc(S(=O)(=O)N2CC2(C)CCl)cc1 (stereo unspecified)	GSTO1 counter 44 | GSTO1 inh conf 67 | GSTO1 ABPP inh inactive
C=CCN1CCc2cccc3c2[C@H]1Cc1ccc(O)c(O)c1-3	GSTO1 counter 87 | GSTO1 inh conf inactive
Cc1nc2ccccc2c(=O)n1-c1cccnc1	none
CC1=C(C(=O)O)N2C(=O)C(NC(=O)Cc3ccccc3)C2SC1 (stereo unspecified)	none
CCN(CC)c1ccc(N=Cc2c(O)[nH]c(=O)[nH]c2=O)cc1	PAD4 inh 26, GSTO1 counter 56 | GSTO1 inh conf inactive
CC1CN(c2cc([N+](=O)[O-])ccc2Cl)CC(C)N1 (stereo unspecified)	none
COC(=O)C1=C(c2ccc(OCc3ccccc3)cc2)C[C@@H]2CC[C@H]1N2C(=O)NCc1ccc2[nH]ccc2c1	none (no result: PAD4 inh, Apaf1 inhib, GSTO1 counter)
CC(C)OC(=O)c1c(N)n(CC2CCCO2)c2nc3ccccc3nc12 (stereo unspecified)	Apaf1 inhib 81, GSTO1 counter 45 | GSTO1 inh conf inactive | Apaf-1 inh conf2 inactive | Rh110 interf inh inactive
CCC(=O)Nc1ccc(Cl)c(Cl)c1	none (no result: PAD4 inh, Apaf1 inhib, GSTO1 counter)
O=[N+]([O-])c1cc(S(=O)(=O)c2ccc(O)c([N+](=O)[O-])c2)ccc1O	GSTO1 counter 40 | GSTO1 inh conf 49
O=c1[nH]c2ccccc2n1C1CCN(C(c2ccnc3ccccc23)c2nnnn2-c2ccc3c(c2)OCCO3)CC1 (stereo unspecified)	none (no result: PAD4 inh, Apaf1 inhib, GSTO1 counter)
COc1cc2c(cc1O)C[C@H]1NCCc3cc4c(c-2c31)OCO4	Apaf1 inhib 71, GSTO1 counter 55 | GSTO1 inh conf inactive | Apaf-1 inh conf2 inactive | Rh110 interf inh inactive

From PubChem BioAssay
